We go through three compounds from ChEMBL document CHEMBL3632581, “Dimers of Melampomagnolide B Exhibit Potent Anticancer Activity against Hematological and Solid Tumor Cells” (J Med Chem, 2015).

Experiment [1] can be described thus: Cytotoxicity against human EKVX cells after 48 hrs by SRB assay. The experiment is classed as functional. Particulars: for CC50: read-out: LC50 (the source's name). Summed up: (§1)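 NCI-60 five-dose screen at 10−8 to 10−4 M. Cells were plated at 5,000–40,000/well in RPMI 1640 with 5% FBS and 2 mM L-glutamine, then preincubated 24 h, and time-zero plates were TCA-fixed. Compound was added from DMSO stocks and exposed 48 h at 37 °C. Cells were TCA-fixed, SRB-stained, and read at 515 nm. LC50 is the concentration halving the cell population through cell death.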
(The SRB assay estimates cell density from bound dye.)

A short description of experiment [2]: Antileukemic activity against human AML03 cells after 24 hrs by annexin V/7-AAD staining-based flow cytometric analysis. It counts as functional, cell-based. Put shortly: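 Primary AML specimens from consenting donors, isolated by Ficoll-Paque gradient and sometimes cryopreserved. Cells were held 1 h in serum-free IMDM with 20% BIT 9500, LDL and β-mercaptoethanol before drug (DMSO stock diluted in PBS, ≤0.5% DMSO final). Exposure was 24 h over 0.5-10 μM. Annexin V/7-AAD double-negative cells, normalized to vehicle, gave the EC50. Run in triplicate.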
For orientation: In flow cytometry, cells or beads pass a laser one at a time.

Another experiment deals with SNB-19. Nature of the experiment: Cytotoxicity against human SNB19 cells after 48 hrs by SRB assay. It counts as functional. To be noted: SNB-19, 48 h. Summed up: as §1
Experiment [3] in a line: Cytotoxicity against rat 9LSF cells at 10 uM after 48 hrs by colony formation assay relative to DMAPT. It counts as functional. Put shortly:
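9L-SF rat gliosarcoma cells in DMEM/F12 with 10% iron-supplemented calf serum were treated at 50% confluence for 48 h (0.3-20 μM; DMSO <0.1%, DMAPT in saline). Cells were rinsed, trypsinized, counted and seeded for colonies, with irradiated feeders when seeding was below 2,000 cells/cm2. Survival was normalized to control plating efficiency and compared with DMAPT at 10 μM. Treatments in triplicate.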

Regarding `C=C1C(=O)O[C@H]2[C@H]1CC/C(COC(=O)NCCCCNC(=O)OC/C1=C/CC[C@@]3(C)O[C@H]3[C@H]3OC(=O)C(=C)[C@@H]3CC1)=C\CC[C@@]1(C)O[C@@H]21`, in experiment [1], the GI50 turned out to be 3690 nM and the CC50 was 37.3 µM. The compound also yielded an EC50 in experiment [2] of 7.3 µM.
In turn, `C=C1C(=O)O[C@H]2[C@H]1CC/C(COC(=O)NCCCCCNC(=O)OC/C1=C/CC[C@@]3(C)O[C@H]3[C@H]3OC(=O)C(=C)[C@@H]3CC1)=C\CC[C@@]1(C)O[C@@H]21` gave a GI50 with SNB-19 of 3.97 µM. In addition, in the experiment with SNB-19 (read-out: LC50 (the source's name)), the CC50 was found to be 92.5 µM.
Regarding `C=C1C(=O)O[C@H]2[C@H]1CC/C(COC(=O)NCCCCCCCCNC(=O)OC/C1=C/CC[C@@]3(C)O[C@H]3[C@H]3OC(=O)C(=C)[C@@H]3CC1)=C\CC[C@@]1(C)O[C@@H]21`, the “fold change (FC)” value in experiment [3] was determined as 303. Besides, in experiment [1], halving of growth (GI50) required 1190 nM and the CC50 was 4.99 µM. The same compound yielded a half-maximal effective concentration (EC50) in experiment [2] of 2.9 µM.

In general, GI50 refers to the concentration that inhibits growth by half. Lower therefore signals greater sensitivity of the cells. Broadly, the EC50 is the concentration that produces a half-maximal response.
